From ChEMBL document CHEMBL1782013, “Discovery of Potent and Selective Inhibitors of Calcium-Dependent Protein Kinase 1 (CDPK1) from C. parvum and T. gondii” (ACS Med Chem Lett, 2010) come the findings set out here.

Active and inactive are the calls of the source. The calls are words filed in the database; no cut-off is given here.

Data set [1] deals with Cryptosporidium parvum. As to the kind of experiment: Antiparasitic activity against Cryptosporidium parvum sporozoites infected in human HCT8 cells assessed as reduction of parasites level treated immediately after infection measured after 24 hrs. To be noted: HCT-8. Type of data set: functional, organism-based. A digest of the protocol:
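Human intestinal HCT-8 cells were infected with C. parvum sporozoites, one sporozoite per host cell. Inhibitor was added at varying concentrations at the time of infection. Parasites present were counted 24 h after infection.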

Another data set relates to Toxoplasma gondii. Nature of the data set: Antiparasitic activity against Toxoplasma gondii infected in human fibroblasts assessed as reduction of parasite invasion. Type of data set: functional, organism-based.
Data set [2] relates to Cryptosporidium parvum. Nature of the data set: Antiparasitic activity against Cryptosporidium parvum sporozoites infected in human HCT8 cells assessed as reduction of parasites level treated 1 hr after infection measured after 24 hrs. The conditions noted are these: HCT-8. Type of data set: functional, organism-based. The gist of the method: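 HCT-8 human intestinal cells infected with C. parvum sporozoites at a 1:1 ratio of HCT-8 cells to sporozoites. Cultures were exposed to a range of inhibitor concentrations starting 1 h after infection. Parasite numbers were counted after 24 h of infection.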

The subject of another data set is SF-539. Nature of the data set: Cytotoxicity against human SF539 cells up to 10 uM after 48 to 72 hrs by alamar blue assay. Type of data set: cell-based.
Data set [3] in a line: Cytotoxicity against human CRL8155 cells up to 10 uM after 48 to 72 hrs by alamar blue assay. Type of data set: cell-based. For orientation: Alamar Blue is a resazurin reagent that responds to reducing activity.
The subject of the next data set is HL-60. Nature of the data set: Cytotoxicity against human HL60 cells up to 10 uM after 48 to 72 hrs by alamar blue assay. Type of data set: cell-based.
The test system of the next data set is HCC 2998. Nature of the data set: Cytotoxicity against human HCC2998 cells up to 10 uM after 48 to 72 hrs by alamar blue assay. Type of data set: cell-based.
Data set [4] concerns the target T1, Calmodulin-domain protein kinase 1 (Toxoplasma gondii, UniProt Q9BJF5).
T1 sequence (Q9BJF5 whole entry): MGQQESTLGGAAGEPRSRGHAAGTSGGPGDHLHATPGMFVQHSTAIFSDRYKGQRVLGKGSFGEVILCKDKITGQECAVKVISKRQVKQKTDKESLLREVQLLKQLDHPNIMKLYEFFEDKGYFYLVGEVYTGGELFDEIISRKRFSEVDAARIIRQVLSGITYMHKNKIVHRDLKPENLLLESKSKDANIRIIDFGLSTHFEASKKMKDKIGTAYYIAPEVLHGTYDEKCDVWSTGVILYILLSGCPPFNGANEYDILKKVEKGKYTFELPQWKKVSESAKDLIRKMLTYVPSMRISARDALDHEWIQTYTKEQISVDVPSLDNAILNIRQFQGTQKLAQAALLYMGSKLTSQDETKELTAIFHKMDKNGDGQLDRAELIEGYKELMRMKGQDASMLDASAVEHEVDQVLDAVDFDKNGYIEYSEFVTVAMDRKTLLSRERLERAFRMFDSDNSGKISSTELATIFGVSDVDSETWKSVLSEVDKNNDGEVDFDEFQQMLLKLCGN
Type of data set: cell-free, Plasma.

Consider `CC(C)n1nc(Cc2cccc3ccccc23)c2c(N)ncnc21`, for which the Activity entry in the data set with Cryptosporidium parvum [1] is “Dose-dependent effect”; in the data set on Cryptosporidium parvum [2] it was “Dose-dependent effect”; in the data set with SF-539, “Non-toxic”; in data set [3] it was “Non-toxic”; with HL-60, “Non-toxic”; in the data set with HCC 2998, “Non-toxic”. Besides, in the data set with Toxoplasma gondii, the result was Active.

On to `CCN1CCC(Cn2nc(Cc3cccc4ccccc34)c3c(N)ncnc32)CC1`, for which the Activity entry (in the data set on SF-539; in data set [3]; in the data set on HL-60; with HCC 2998) was “Non-toxic” in each case.

For `CC(C)n1nc(-c2ccc3ccccc3c2)c2c(N)ncnc21`, the Activity entry (in the data set on SF-539; in data set [3]; in the data set with HL-60; with HCC 2998) was “Non-toxic” in each case.

For `CC(C)c1cccc(-c2nn(C(C)C)c3ncnc(N)c23)c1`, the Activity entry (in the data set with SF-539; in data set [3]; in the data set with HL-60; with HCC 2998) was “Non-toxic” in each case.

Regarding `CCN1CCC(n2nc(Cc3cccc4ccccc34)c3c(N)ncnc32)CC1`, the Activity result (in the data set on SF-539; in data set [3]; in the data set with HL-60; in the data set with HCC 2998) was “Non-toxic” throughout.

Take `CS(=O)(=O)N1CCC(n2nc(Cc3cccc4ccccc34)c3c(N)ncnc32)CC1`: the Activity result (with SF-539; in data set [3]; with HL-60; in the data set on HCC 2998) was “Non-toxic” each time.

As for `CC(C)(C)n1nc(Cc2cccc3ccccc23)c2c(N)ncnc21`, the Activity result (in the data set on SF-539; in data set [3]; with HL-60; in the data set with HCC 2998) was “Non-toxic” each time.

With `CC(C)(C)n1nc(-c2ccc3ccccc3c2)c2c(N)ncnc21`, the Activity entry with Cryptosporidium parvum [1] is “Dose-dependent effect”; in the data set on Cryptosporidium parvum [2], “Dose-dependent effect”; in the data set on SF-539, “Non-toxic”; in data set [3] it was “Non-toxic”; with HL-60, “Non-toxic”; with HCC 2998, “Non-toxic”. Besides, the result with Toxoplasma gondii was Active.

Turning to `COc1ccc2cc(-c3nn(C(C)C)c4ncnc(N)c34)ccc2c1`, the Activity result (in the data set with SF-539; in data set [3]; in the data set with HL-60; in the data set with HCC 2998) was “Non-toxic” in each case.

As for `CCOc1ccc2cc(-c3nn(C(C)C)c4ncnc(N)c34)ccc2c1`, the Activity result (with SF-539; in data set [3]; in the data set on HL-60; in the data set with HCC 2998) was “Non-toxic” throughout.

Take `CCN1CCC(CCn2nc(Cc3cccc4ccccc34)c3c(N)ncnc32)CC1`: the Activity result (in the data set with SF-539; in data set [3]; with HL-60; in the data set with HCC 2998) was “Non-toxic” in each case.

As to `CC(C)n1nc(-c2cnc3ccccc3c2)c2c(N)ncnc21`, the Activity result (in the data set with SF-539; in data set [3]; in the data set with HL-60; in the data set on HCC 2998) was “Non-toxic” throughout.

As to `Nc1ncnc2c1c(Cc1cccc3ccccc13)nn2CC1CCNCC1`, the Activity result (in the data set on SF-539; in data set [3]; in the data set with HL-60; in the data set on HCC 2998) was “Non-toxic” in each case.

For `CC(C)n1nc(-c2ccc(Cl)c(Cl)c2)c2c(N)ncnc21`, the Activity result (in the data set on SF-539; in data set [3]; in the data set with HL-60; in the data set with HCC 2998) was “Non-toxic” throughout.

The term IC50 denotes the concentration that inhibits the measured activity by half. For the compound `CC(C)n1nc(-c2ccc3c(c2)sc2ccccc23)c2c(N)ncnc21`, the half-maximal inhibitory concentration (IC50) in data set [4] was more than 3 µM.

With `CC(C)(C)n1nc(-c2cccc3ccccc23)c2c(N)ncnc21`, the Activity result was “Dose-dependent effect” in the data set with Cryptosporidium parvum [1]; “Dose-dependent effect” with Cryptosporidium parvum [2]; “Non-toxic” in the data set with SF-539; “Non-toxic” in data set [3]; “Non-toxic” with HL-60; “Non-toxic” with HCC 2998.
